Key:
HeLa = assay: Growth inhibition of human HeLa cells after 72 hrs by ATPlite assay; format: functional
Procedure, shortened: (§1)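 Cells seeded at about 3000 per well, grown 24 h, then given fresh medium and test compound in triplicate at 0.5 to 100µM in DMSO (0.5% final). Exposure 72 h at 37 °C, 5% CO₂. Viability measured by ATPlite luminescence and normalized to DMSO-treated controls. GI50 obtained by curve fitting. HeLa cultured in DMEM/10% FBS; MCF7, MDA-MB-231 and PC3 cultured in RPMI+GlutaMAX/10% FBS.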

[1] = Inhibition of DNA-PK at 10 uM
[2] = target: Misshapen-like kinase 1 (Homo sapiens) (UniProt Q8N4C8); assay: Inhibition of MINK1 at 10 uM
[3] = system: Proto-oncogene tyrosine-protein kinase receptor Ret (Homo sapiens), P07949 [V804L]; assay: Inhibition of RET V804L mutant at 10 uM
PC-3 = assay: Growth inhibition of human PC3 cells after 72 hrs by ATPlite assay; format: functional; settings: PC-3, 72 h; procedure, shortened: as §1
[4] = target: Leucine-rich repeat serine/threonine-protein kinase 2 (Homo sapiens) (UniProt Q5S007); assay: Inhibition of LRKK2 at 10 uM
Leucine-rich repeat serine/threonine-protein kinase 2 (Homo sapiens), sequence (Q5S007 whole entry): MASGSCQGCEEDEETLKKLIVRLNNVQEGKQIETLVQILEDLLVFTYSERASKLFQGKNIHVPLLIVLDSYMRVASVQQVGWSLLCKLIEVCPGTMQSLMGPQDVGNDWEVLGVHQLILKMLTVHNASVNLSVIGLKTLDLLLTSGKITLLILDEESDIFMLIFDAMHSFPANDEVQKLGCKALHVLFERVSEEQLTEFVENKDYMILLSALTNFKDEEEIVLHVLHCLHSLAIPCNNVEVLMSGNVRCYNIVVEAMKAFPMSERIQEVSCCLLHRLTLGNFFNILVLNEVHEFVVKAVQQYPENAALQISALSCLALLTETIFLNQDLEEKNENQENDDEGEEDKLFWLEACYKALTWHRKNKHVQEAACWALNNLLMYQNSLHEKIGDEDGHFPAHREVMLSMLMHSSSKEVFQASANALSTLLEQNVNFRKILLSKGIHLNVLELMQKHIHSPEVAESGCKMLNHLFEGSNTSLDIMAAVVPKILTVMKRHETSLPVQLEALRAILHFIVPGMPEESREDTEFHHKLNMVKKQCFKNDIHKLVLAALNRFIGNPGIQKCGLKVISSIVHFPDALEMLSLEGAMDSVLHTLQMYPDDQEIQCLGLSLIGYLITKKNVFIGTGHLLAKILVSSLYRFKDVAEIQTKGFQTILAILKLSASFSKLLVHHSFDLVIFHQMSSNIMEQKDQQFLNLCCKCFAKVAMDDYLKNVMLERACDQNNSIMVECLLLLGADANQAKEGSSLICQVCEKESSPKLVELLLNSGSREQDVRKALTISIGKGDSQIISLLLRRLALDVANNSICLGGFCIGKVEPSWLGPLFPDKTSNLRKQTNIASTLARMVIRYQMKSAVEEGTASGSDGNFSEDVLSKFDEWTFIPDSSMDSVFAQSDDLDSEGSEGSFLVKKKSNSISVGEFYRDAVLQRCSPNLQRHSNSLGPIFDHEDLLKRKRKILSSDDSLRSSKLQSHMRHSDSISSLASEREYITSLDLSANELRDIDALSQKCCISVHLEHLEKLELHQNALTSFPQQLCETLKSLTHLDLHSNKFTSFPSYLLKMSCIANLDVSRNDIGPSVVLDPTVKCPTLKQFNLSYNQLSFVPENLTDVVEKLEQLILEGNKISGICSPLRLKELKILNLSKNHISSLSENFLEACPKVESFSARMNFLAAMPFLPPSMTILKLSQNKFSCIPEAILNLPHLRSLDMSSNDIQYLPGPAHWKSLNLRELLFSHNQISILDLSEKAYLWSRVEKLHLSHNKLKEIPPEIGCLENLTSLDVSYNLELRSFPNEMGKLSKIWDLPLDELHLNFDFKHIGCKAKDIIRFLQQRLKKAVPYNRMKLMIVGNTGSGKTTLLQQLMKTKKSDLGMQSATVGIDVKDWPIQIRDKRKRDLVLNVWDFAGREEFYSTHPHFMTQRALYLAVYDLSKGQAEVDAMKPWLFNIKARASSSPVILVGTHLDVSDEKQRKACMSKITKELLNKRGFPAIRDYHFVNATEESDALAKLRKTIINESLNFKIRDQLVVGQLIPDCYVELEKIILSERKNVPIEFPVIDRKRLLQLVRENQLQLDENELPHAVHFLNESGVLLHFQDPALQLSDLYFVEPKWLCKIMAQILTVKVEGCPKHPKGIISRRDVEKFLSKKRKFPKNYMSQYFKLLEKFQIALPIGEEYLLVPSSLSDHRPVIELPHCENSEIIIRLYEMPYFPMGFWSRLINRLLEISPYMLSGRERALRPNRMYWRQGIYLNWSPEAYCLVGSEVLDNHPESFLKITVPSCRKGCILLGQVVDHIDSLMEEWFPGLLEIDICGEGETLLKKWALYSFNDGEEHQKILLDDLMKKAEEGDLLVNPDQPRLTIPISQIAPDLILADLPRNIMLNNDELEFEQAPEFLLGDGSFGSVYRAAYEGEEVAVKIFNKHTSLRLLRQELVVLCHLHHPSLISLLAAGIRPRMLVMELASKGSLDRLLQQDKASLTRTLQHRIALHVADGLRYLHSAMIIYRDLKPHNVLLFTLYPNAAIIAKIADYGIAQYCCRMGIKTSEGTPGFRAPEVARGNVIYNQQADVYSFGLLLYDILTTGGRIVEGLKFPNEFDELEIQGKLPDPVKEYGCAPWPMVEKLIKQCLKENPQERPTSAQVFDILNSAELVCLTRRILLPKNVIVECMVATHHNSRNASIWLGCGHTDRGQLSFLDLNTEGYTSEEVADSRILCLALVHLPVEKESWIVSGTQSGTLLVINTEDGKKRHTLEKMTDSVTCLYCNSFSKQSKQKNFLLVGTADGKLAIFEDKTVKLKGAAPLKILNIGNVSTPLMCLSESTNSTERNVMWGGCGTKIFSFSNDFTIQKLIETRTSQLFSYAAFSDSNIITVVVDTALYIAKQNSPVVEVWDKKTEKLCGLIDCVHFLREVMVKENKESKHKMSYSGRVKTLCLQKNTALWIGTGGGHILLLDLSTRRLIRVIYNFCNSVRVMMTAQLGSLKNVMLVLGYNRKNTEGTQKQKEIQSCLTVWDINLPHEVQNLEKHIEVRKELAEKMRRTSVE

[5] = target: T1, 3-phosphoinositide-dependent protein kinase 1 (Homo sapiens, UniProt O15530); assay: Inhibition of PDK1 by Z'-LYTE kinase activity assay
T1 sequence (O15530 whole entry): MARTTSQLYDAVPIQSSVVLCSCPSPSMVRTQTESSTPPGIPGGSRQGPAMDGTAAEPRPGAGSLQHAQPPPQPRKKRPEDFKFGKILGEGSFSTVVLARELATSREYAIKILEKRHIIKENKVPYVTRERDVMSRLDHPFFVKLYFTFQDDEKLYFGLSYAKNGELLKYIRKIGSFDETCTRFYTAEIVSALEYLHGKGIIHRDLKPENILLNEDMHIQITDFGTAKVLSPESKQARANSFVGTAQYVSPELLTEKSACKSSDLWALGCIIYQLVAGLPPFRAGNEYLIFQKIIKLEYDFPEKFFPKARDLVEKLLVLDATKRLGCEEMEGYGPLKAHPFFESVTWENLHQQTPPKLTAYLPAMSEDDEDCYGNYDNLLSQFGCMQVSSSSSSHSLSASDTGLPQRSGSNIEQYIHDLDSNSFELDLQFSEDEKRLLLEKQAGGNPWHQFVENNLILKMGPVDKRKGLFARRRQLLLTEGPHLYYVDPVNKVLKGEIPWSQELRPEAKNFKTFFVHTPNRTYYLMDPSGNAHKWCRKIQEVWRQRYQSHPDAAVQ

[6] = target: MAP/microtubule affinity-regulating kinase 4 (Homo sapiens) (UniProt Q96L34); assay: Inhibition of MARK4 at 10 uM
[7] = target: Muscle, skeletal receptor tyrosine-protein kinase (Homo sapiens) (UniProt O15146); assay: Inhibition of MUSK at 10 uM
[8] = target: Mitogen-activated protein kinase 8 (Homo sapiens) (UniProt P45983); assay: Inhibition of JNK1 at 10 uM
Mitogen-activated protein kinase 8 (Homo sapiens), sequence (P45983 whole entry): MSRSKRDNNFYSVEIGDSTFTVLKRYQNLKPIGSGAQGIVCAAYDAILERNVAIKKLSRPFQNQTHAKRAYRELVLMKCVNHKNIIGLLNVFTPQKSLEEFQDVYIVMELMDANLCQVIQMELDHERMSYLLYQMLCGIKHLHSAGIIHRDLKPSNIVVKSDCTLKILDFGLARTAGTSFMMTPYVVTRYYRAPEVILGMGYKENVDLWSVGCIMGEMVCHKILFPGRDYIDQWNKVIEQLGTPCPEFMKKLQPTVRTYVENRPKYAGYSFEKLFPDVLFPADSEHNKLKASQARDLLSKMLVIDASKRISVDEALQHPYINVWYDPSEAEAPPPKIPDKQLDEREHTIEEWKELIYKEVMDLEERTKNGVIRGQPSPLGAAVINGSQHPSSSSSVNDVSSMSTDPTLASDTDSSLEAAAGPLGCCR

[9] = target: Serine/threonine-protein kinase haspin (Homo sapiens) (UniProt Q8TF76); assay: Inhibition of GSG2 at 10 uM
Serine/threonine-protein kinase haspin (Homo sapiens), sequence (Q8TF76 whole entry, canonical isoform): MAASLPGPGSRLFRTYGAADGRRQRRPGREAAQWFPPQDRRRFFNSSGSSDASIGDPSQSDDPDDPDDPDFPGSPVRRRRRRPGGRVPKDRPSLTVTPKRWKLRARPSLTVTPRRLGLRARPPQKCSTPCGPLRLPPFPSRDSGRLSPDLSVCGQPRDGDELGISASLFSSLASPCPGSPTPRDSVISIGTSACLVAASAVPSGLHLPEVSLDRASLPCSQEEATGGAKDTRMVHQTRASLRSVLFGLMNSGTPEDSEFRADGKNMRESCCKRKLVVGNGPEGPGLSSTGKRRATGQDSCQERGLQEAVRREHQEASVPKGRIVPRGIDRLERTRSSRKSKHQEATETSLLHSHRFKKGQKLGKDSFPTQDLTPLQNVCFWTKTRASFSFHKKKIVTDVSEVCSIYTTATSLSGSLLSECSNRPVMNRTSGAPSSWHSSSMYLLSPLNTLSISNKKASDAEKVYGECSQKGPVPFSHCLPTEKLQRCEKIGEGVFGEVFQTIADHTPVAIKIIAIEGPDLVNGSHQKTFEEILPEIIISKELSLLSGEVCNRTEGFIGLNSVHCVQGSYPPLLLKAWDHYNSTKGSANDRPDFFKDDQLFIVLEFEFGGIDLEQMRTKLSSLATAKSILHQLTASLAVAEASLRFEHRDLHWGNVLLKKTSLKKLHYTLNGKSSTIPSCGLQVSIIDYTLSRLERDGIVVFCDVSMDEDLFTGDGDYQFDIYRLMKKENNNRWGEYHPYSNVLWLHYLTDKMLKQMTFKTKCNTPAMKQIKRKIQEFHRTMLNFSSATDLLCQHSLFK

[10] = target: Phosphatidylinositol 4,5-bisphosphate 3-kinase catalytic subunit gamma isoform (Homo sapiens, UniProt P48736); assay: Inhibition of PI3Kgamma
[11] = target: NUAK family SNF1-like kinase 1 (Homo sapiens) (UniProt O60285); assay: Inhibition of NUAK1 at 10 uM
[12] = target: Receptor-type tyrosine-protein kinase FLT3 (Homo sapiens) (UniProt P36888); assay: Inhibition of FLT3 at 10 uM
[13] = target: Serine/threonine-protein kinase Sgk1 (Homo sapiens) (UniProt O00141); assay: Inhibition of SGK1 at 10 uM
Serine/threonine-protein kinase Sgk1 (Homo sapiens), sequence (O00141 whole entry): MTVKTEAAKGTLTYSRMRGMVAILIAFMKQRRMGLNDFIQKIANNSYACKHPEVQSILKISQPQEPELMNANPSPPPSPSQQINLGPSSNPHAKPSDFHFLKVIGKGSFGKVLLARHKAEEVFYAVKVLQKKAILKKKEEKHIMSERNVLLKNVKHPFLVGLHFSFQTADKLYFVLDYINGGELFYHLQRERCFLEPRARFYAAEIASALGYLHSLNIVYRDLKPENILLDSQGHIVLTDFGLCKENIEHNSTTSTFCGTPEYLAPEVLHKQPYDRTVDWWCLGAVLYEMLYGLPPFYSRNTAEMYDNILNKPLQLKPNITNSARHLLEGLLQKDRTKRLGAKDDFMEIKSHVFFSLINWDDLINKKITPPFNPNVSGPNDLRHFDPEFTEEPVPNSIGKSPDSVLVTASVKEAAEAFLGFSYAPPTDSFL

[14] = target: High affinity nerve growth factor receptor (Homo sapiens) (UniProt P04629); assay: Inhibition of NTRK1 at 10 uM
[15] = target: Myosin light chain kinase 2, skeletal/cardiac muscle (Homo sapiens) (UniProt Q9H1R3); assay: Inhibition of MYLK2 at 10 uM
[16] = target: Vascular endothelial growth factor receptor 3 (Homo sapiens) (UniProt P35916); assay: Inhibition of FLT4 at 10 uM
[17] = target: Dual specificity protein kinase CLK2 (Homo sapiens) (UniProt P49760); assay: Inhibition of CLK2 at 10 uM
Dual specificity protein kinase CLK2 (Homo sapiens), sequence (P49760 whole entry, looked up): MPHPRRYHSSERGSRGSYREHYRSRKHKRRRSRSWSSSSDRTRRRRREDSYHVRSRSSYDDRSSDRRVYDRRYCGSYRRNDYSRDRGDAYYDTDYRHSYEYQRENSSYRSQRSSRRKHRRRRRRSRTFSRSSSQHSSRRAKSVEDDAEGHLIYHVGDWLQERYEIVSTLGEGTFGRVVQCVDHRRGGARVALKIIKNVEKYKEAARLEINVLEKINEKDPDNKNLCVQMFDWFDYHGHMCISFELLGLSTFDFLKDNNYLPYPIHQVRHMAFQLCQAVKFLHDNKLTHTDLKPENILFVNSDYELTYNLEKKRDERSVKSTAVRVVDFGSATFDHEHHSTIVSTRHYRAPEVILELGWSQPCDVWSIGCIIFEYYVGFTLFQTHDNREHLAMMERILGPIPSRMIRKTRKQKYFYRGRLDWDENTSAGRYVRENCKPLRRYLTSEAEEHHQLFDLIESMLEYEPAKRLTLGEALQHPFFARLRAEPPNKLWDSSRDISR

- GI50 (HeLa): 2.53 µM
- inhibition [1]: > 50%
- inhibition [2]: > 50%
- inhibition [3]: > 50%
- GI50 (PC-3): 2.43 µM
- inhibition [4]: > 50%
- IC50 [5]: 3.87 µM
- inhibition [6]: > 50%
- inhibition [7]: > 50%
- inhibition [8]: > 50%
- inhibition [9]: > 50%
- IC50 [10]: 40 µM
- inhibition [11]: > 50%
- inhibition [12]: > 50%
- inhibition [13]: > 50%
- inhibition [14]: > 50%
- inhibition [15]: > 50%
- inhibition [16]: > 50%
- inhibition [17]: > 50%
SMILES: C(#Cc1n[nH]c2ccccc12)c1ccncc1

— ChEMBL document CHEMBL1629532, “Design, synthesis, and structure-activity relationships of 3-ethynyl-1H-indazoles as inhibitors of the phosphatidylinositol 3-kinase signaling pathway” (J Med Chem, 2010)
